Compound activity (PubChem BioAssay)
Only some compounds are listed: those with a hit (about 2.9% of all), similar ones and a draw of the others.
Efflux pump mplx: antifungal efflux pump inhibition, Nile Red retention; inhibition, % at 10 µM; hit rate 0.44% among 330,000; S. cerevisiae Candida pump triplex;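 active = plate passing quality check with inhibition over a set limit, or well fluorescence over plate mean plus 4 SD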;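 also: Nile Red retained in pooled yeast measured as flow cytometry median fluorescence; higher means more Nile Red kept so more efflux inhibition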
Calb FLC: affects C. albicans growth with fluconazole; C. albicans CaCi-2 (fluconazole-resistant clinical isolate) + fluconazole, Alamar Blue growth, 48 h; hit rate 0.57% among 300,000; growth inhibition, % (test concentration not listed);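 active = growth inhibition above about 58% in most replicates, limit read from the data, passing the limit was not always enough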;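 also: all wells also contain fluconazole at 8 µg/ml as a sub-toxic cotreatment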
MC4R antag cAMP: human MC4R antagonism in cAMP assay; P32245; MC4R-expressing cells, MTII-stimulated cAMP, LANCE TR-FRET; inhibition, % at 6.5 µM; hit rate 0.48% among 360,000; AID 540295;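 active = inhibition above its plate's cutoff, the mean of tested wells on that plate plus 3 SD, cut at about 29% in these data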
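Assay system: human MC4R-expressing U2OS cells; reagent: Melanotan II stimulation of cells; dosing: 6.5 µM single dose; timing: compound 30 min, challenge 1 h, detection 1 h; signal: TR-FRET cAMP assay; replicates: one well per compound, no replicates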
GalR3 antagonist: blocks the human galanin receptor 3. hit rate 0.44% among 360,000. HEK293 GalR3-CNG cAMP membrane potential fluorescence; galR3 body fused to GalR1 C-terminus. inhibition, % at 3 µM. O60755;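 active = inhibition above the screen-wide average plus 3 SD, cut at about 13% in these data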;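 also: forskolin and galanin both at EC90 stimulate the cells; cAMP rise reported by CNG channel membrane potential dye signal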
Target sequence (O60755 1-299 limits assumed): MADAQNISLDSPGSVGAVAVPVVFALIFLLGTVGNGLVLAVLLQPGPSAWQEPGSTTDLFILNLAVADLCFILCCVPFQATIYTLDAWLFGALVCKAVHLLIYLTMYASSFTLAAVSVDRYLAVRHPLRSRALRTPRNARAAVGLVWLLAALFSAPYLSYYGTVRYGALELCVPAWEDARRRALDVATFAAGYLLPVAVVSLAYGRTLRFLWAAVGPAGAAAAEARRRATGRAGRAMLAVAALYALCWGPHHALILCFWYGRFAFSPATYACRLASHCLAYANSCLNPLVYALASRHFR
MC4R barr agon: agonists of human melanocortin 4 receptor (MC4R) beta-arrestin; hit rate 0.98% among 360,000; activation, % at 8.9 µM; U2OS MC4R beta-arrestin complementation, luminescence; percent of melanotan II response, DMSO zero; P32245;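 active = activation above a per-plate cutoff, the mean activation of sample wells on that plate plus 3 SD, cut at about 8% in these data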
TAG inh: inhibitors of triacylglycerol accumulation | H9c2 cells, Nile Red lipid (TAG) fluorescence; cells loaded with 200 µM oleic acid | inhibition, % at 12.5 µM | hit rate 0.66% among 230,000;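 active = pattern-corrected inhibition of lipid staining of at least 50% with the nuclear-stain viability signal not falling by more than 50%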
U2OS cAMP counter: U2OS forskolin cAMP inhibition counter-screen; parental U2OS, LANCE TR-FRET; inhibition, % at 6.5 µM; shares compounds with MC4R antag cAMP; hit rate 26% among 1,600;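 active = mean inhibition over triplicates above the low-control well mean plus 3 SD, set per campaign, cut at about 13% in these data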;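 also: signal is single emission at 671 nm which falls as cellular cAMP rises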
MC4R antag conf: human MC4R cAMP antagonism confirmation; shares compounds with MC4R antag cAMP; MC4R-expressing cells, MTII-stimulated cAMP, TR-FRET; inhibition, % at 6.5 µM; hit rate 27% among 1,600; in the data active = inhibition above about 29%
Large screens that a line does not name were inactive (follow-up assays come after a bar, where shown).

N#Cc1c(SC(C(=O)O)c2ccccc2)nc2c(c1-c1cccs1)CCCC2 (stereo not given)	MC4R antag cAMP 31 | U2OS cAMP counter 18 | MC4R antag conf inactive
CC(C)CCOc1ccc(/C=C2\CCn3c2nc2cc(C(=O)O)ccc2c3=O)cc1	MC4R antag cAMP 32 (no result: Efflux pump mplx, Calb FLC, TAG inh) | U2OS cAMP counter inactive | MC4R antag conf inactive
CCC1CCCCN1S(=O)(=O)c1ccc(NC(=O)c2nc(S(C)(=O)=O)ncc2Cl)cc1 (stereo not given)	MC4R antag cAMP 82.5 (no result: TAG inh) | U2OS cAMP counter inactive | MC4R antag conf 65.5
CCn1c2ccccc2c2cc(/C=N/NC(=O)c3cc(O)cc(O)c3)ccc21	none
CSc1cccc(NC(=O)C2CCCN(S(C)(=O)=O)C2)c1 (stereo not given)	none (no result: Efflux pump mplx, Calb FLC)
CCCS(=O)(=O)NC(=O)C1(C)CCCN(C(=O)c2cc(F)ccc2C)C1 (stereo not given)	none (no result: Efflux pump mplx, Calb FLC)
O=C(Cn1nnc(N2CCOCC2)n1)NN=Cc1ccccc1Cl	none (no result: Efflux pump mplx, Calb FLC, MC4R antag cAMP, MC4R barr agon, TAG inh)
O=C(COc1cc(Cl)ccc1Cl)Nc1nnc(C2CC2)s1	none
Cc1cccc(OCC(=O)Nc2nc3ccc([N+](=O)[O-])cc3s2)c1	Calb FLC inconclusive (no result: TAG inh)
O=C(/C=C(\Nc1ccc(Cl)c(C(F)(F)F)c1)c1ccccc1)c1ccccc1	none (no result: Efflux pump mplx, Calb FLC, MC4R antag cAMP, MC4R barr agon, TAG inh)
Cn1c(NCc2cccnc2)nc2cc(-c3cccc(C(=O)NCCO)c3)sc2c1=O	none (no result: Efflux pump mplx, Calb FLC)
C#CCNC(=O)C[C@H]1C[C@@]2(C(=O)OC)C(=C[C@H](C3CCCC3)O[C@@H]2C)N(Cc2ccccc2)C1=O	none (no result: Efflux pump mplx, Calb FLC, MC4R antag cAMP, MC4R barr agon, TAG inh)
CC(=O)Nc1nc(COc2ccccc2)cs1	none (no result: TAG inh)
CCOC(=O)C1(C)Oc2ccccc2C(C(=O)OC)=C1C(=O)OC (stereo not given)	none (no result: Calb FLC)
CCCSc1ccc(-c2nn(-c3ccccc3)cc2/C=C(/C#N)C(=O)NCCCOC)cc1	none (no result: TAG inh)
OC[C@@H]1CN(Cc2cccs2)C[C@H](n2cnc3c(N4CCCC4)ncnc32)O1	none (no result: Efflux pump mplx, Calb FLC)
O=C(CNC(=O)c1ccccc1)OCc1nc2ccccc2s1	MC4R antag cAMP 37 | U2OS cAMP counter 17 | MC4R antag conf inactive
Cc1ccc(S(=O)(=O)NCC(=O)OCc2csc(-c3ccccc3)n2)cc1	MC4R antag cAMP 30 (no result: TAG inh) | U2OS cAMP counter 15 | MC4R antag conf inactive
O=C(OCC1CCC=CO1)C1CCC=CO1 (stereo not given)	none (no result: Efflux pump mplx, Calb FLC)
C/C(=N\OCc1ccccc1C#N)c1cc2ccccc2o1	none
Cc1noc(C)c1COC(=O)/C=C/c1ccc(Cl)cc1	MC4R antag cAMP 31 | U2OS cAMP counter inactive | MC4R antag conf inactive
CCOC(=O)CNC(=S)N(CCCN1CCCCCC1)Cc1cccs1	MC4R antag cAMP 34 (no result: TAG inh) | U2OS cAMP counter inactive | MC4R antag conf inactive
CC(O)C1CCC2C3CCC4CC(O)CCC4(C)C3C(=O)CC12C (stereo not given)	none (no result: Efflux pump mplx, Calb FLC, TAG inh)
O=C(Cc1ccc(F)cc1)NCCc1ccc(F)cc1	none
Cc1nc(N2CCC(C)CC2)c2c(C)c(C(=O)Nc3ccccc3C(F)(F)F)sc2n1	MC4R antag cAMP 29.7 (no result: TAG inh) | U2OS cAMP counter inactive | MC4R antag conf inactive
O=C(C(=O)N(Cc1ccccc1)Cc1ccccc1)c1c(-c2ccccc2)[nH]c2ccccc12	MC4R antag cAMP 50 (no result: Efflux pump mplx, Calb FLC) | U2OS cAMP counter inactive | MC4R antag conf inactive
S=c1[nH]ccc2ccccc12	MC4R antag cAMP 29 (no result: Efflux pump mplx, Calb FLC) | U2OS cAMP counter inactive | MC4R antag conf inactive
COc1cccc(Nc2nc(-c3cccs3)nc3ccccc23)c1	MC4R antag cAMP 32 (no result: TAG inh) | U2OS cAMP counter inactive | MC4R antag conf inactive
COC(=O)c1c(N2C(=O)[C@H]3[C@@H](C2=O)[C@]2(C(=O)Nc4c(C)cc(C)cc42)N2CCC[C@@H]32)sc(C)c1C	none
CC(=O)n1cc([C@@H]2C=C(C(=O)NCc3ccccc3)O[C@H](OCc3ccc(CO)cc3)C2)c2ccccc21	MC4R antag cAMP 36 | U2OS cAMP counter inactive | MC4R antag conf inactive
O=C(c1ccccc1)C(CCC(CN1CCOCC1)C(=O)c1ccccc1)CN1CCOCC1 (stereo not given)	MC4R antag cAMP 41 | U2OS cAMP counter inactive | MC4R antag conf inactive
CCOC(=O)c1ccc(NC(=O)c2nc[nH]c2C(=O)NC)cc1	none
COc1ccc(/C=N\NC(=O)c2ccccc2)cc1COc1ccc(F)cc1	none
